In brackets after ≈: the same amount, converted by molar mass.
How the values were obtained:
[1] = In vitro inhibitory activity against Pneumococci PenR (65); assay type: functional
Streptococcus sp [2] = test: In vitro inhibitory activity against Streptococci EryR (27)
Mus musculus [3] = test: In Vivo evaluation for its effective dose against Streptococcus pneumoniae (030MV2 EryRc); assay type: functional
Outline: (§1)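 Male Charles River CD1 mice, 20-22 g, 10 per dose group, infected intraperitoneally with 0.5 mL diluted overnight broth culture (physiological buffer or 5% hog mucine) at 10-100 times the minimal lethal dose. Compound suspended in carboxymethylcellulose, 0.5 mL given orally immediately and 4 h postinfection. Survival followed 8-10 days; ED50 (unitary dose protecting 50% from death) by Litchfield-Wilcoxon probit method.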

Mus musculus [4] = test: In Vivo evaluation for its effective dose against Staphylococcus aureus (011GO25 EryRi.; assay type: functional; outline: as §1
Streptococcus sp [5] = test: In vitro inhibitory activity against Streptococci EryRi (98)
Haemophilus influenzae [6] = test: In vitro inhibitory activity against Haemophilus influenzae (351CB12); assay type: functional
Outline: (§2)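 Two-fold agar dilution on Mueller-Hinton agar (pH 7.4). Inoculum from overnight plate cultures suspended in Mueller-Hinton broth, adjusted to 10^9 CFU/mL, diluted 1:200 and spotted by multipoint inoculator at about 10^4 CFU/spot. Plates incubated 37 °C for 20 h. MIC taken as lowest concentration with no visible growth.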

Mus musculus [7] = test: In Vivo evaluation for its effective dose against Streptococcus pneumoniae (030SJ1 EryRc); assay type: functional; outline: as §1
Escherichia coli = test: In vitro inhibitory activity against Escherichia coli (250 UC5); assay type: functional; outline: as §2
[8] = In vitro inhibitory activity against Pneumococci EryRc (34); assay type: functional
Mus musculus [9] = test: In Vivo evaluation for its effective dose against Haemophilus influenzae (351TO19 AmpR beta (-)); assay type: functional; outline: as §1
Mus musculus [10] = test: In Vivo evaluation for its effective dose against Streptococcus pneumoniae (030SJ6 EryRc); assay type: functional; outline: as §1
Streptococcus pneumoniae [11] = test: In vitro inhibitory activity against Streptococcus pneumoniae (EryRc 030SJ1); assay type: functional; outline: as §2
Streptococcus pyogenes [12] = test: In vitro inhibitory activity against Streptococcus pyogenes (02A1UC1); assay type: functional; outline: as §2
Streptococcus sp [13] = test: In vitro inhibitory activity against Streptococci EryRi (98); remark: listed apart in the source
Staphylococcus aureus [14] = test: In vitro inhibitory activity against Staphylococcus aureus (EryRi 011GO25i); assay type: functional; outline: as §2
Mus musculus [15] = test: In Vivo evaluation for its effective dose against Haemophilus influenzae (351RD7 AmpR beta (+)); assay type: functional; outline: as §1
Mus musculus [16] = test: In Vivo evaluation for its effective dose against Streptococcus pneumoniae (030RO1 EryRi); assay type: functional; outline: as §1
Staphylococcus sp. [17] = test: In vitro inhibitory activity against Staphylococci EryRc (13); assay type: functional
Haemophilus [18] = test: In vitro inhibitory activity against Haemophilus AmpS (43); assay type: functional
Staphylococcus aureus [19] = test: In vitro inhibitory activity against Staphylococcus aureus (EryRc 011CB20); assay type: functional; outline: as §2
Haemophilus [20] = test: In vitro inhibitory activity against Haemophilus AmpR (37); assay type: functional
Streptococcus pneumoniae [21] = test: In vitro inhibitory activity against Streptococcus pneumoniae (032UC1); assay type: functional; outline: as §2
Streptococcus sp [22] = test: In vitro inhibitory activity against Streptococci EryR (27); remark: listed apart in the source
Enterococcus = test: In vitro inhibitory activity against enterococci EryRi (19); assay type: functional
Staphylococcus aureus [23] = test: In vitro inhibitory activity against Staphylococcus aureus (011UC4); assay type: functional; outline: as §2
Mus musculus [24] = test: In Vivo evaluation for its effective dose against Streptococcus pneumoniae (032UC1); assay type: functional; outline: as §1
Mus musculus [25] = test: In Vivo evaluation for its effective dose against Streptococcus pneumoniae (030Cr29 EryRc); assay type: functional; outline: as §1
[26] = test system: Staphylococcus epidermidis; test: In vitro inhibitory activity against Staphylococcus epidermidis (EryRi 012GO11i); assay type: functional; outline: as §2
Streptococcus pneumoniae [27] = test: In vitro inhibitory activity against Streptococcus pneumoniae (EryRi 030SJ5i); assay type: functional; outline: as §2
Haemophilus influenzae [28] = test: In vitro inhibitory activity against Haemophilus influenzae (351HT3); assay type: functional; outline: as §2
Mus musculus [29] = test: In Vivo evaluation for its effective dose against Haemophilus influenzae (351GR1); assay type: functional; outline: as §1
Mus musculus [30] = test: In Vivo evaluation for its effective dose against Streptococcus pyogenes (02A1UC1); assay type: functional; outline: as §1
Staphylococcus sp. [31] = test: In vitro inhibitory activity against Staphylococci EryRi (65); assay type: functional
Mus musculus [32] = test: In Vivo evaluation for its effective dose against Staphylococcus aureus (011UC4).; assay type: functional; outline: as §1
Streptococcus pyogenes [33] = test: In vitro inhibitory activity against Streptococcus pyogenes (02A1UC1)

CC[C@H]1OC(=O)[C@H](C)[C@@H](O[C@H]2C[C@@](C)(OC)[C@@H](O)[C@H](C)O2)[C@H](C)[C@@H](O[C@@H]2O[C@H](C)C[C@H](N(C)C)[C@H]2O)[C@](C)(OC)C[C@@H](C)C(=O)[C@H](C)[C@@H](O)[C@]1(C)O [CLARITHROMYCIN]
MIC50 [1]: 0.3 µg/mL (≈ 0.401 µM) | MIC90 [1]: 40 µg/mL (≈ 53.5 µM) | MIC90 (Streptococcus sp [2]): 40 µg/mL (≈ 53.5 µM) | ED50 (Mus musculus [3]): > 100 mg/kg | ED50 (Mus musculus [4]): > 100 mg/kg | MIC90 (Streptococcus sp [5]): 40 µg/mL (≈ 53.5 µM) | MIC (Haemophilus influenzae [6]): 2.5 µg/mL (≈ 3.34 µM) | ED50 (Mus musculus [7]): > 100 mg/kg | MIC (Escherichia coli): 40 µg/mL (≈ 53.5 µM) | MIC50 [8]: 40 µg/mL (≈ 53.5 µM) | MIC90 [8]: 40 µg/mL (≈ 53.5 µM) | ED50 (Mus musculus [9]): 600 mg/kg | ED50 (Mus musculus [10]): > 100 mg/kg | MIC (Streptococcus pneumoniae [11]): 40 µg/mL (≈ 53.5 µM) | MIC (Streptococcus pyogenes [12]): 0.08 µg/mL (≈ 0.107 µM) | MIC50 (Streptococcus sp [13]): 40 µg/mL (≈ 53.5 µM) | MIC (Staphylococcus aureus [14]): 40 µg/mL (≈ 53.5 µM) | ED50 (Mus musculus [15]): 109 mg/kg | ED50 (Mus musculus [16]): > 100 mg/kg | MIC50 (Staphylococcus sp. [17]): 40 µg/mL (≈ 53.5 µM) | MIC90 (Staphylococcus sp. [17]): 40 µg/mL (≈ 53.5 µM) | MIC50 (Haemophilus [18]): 1.2 µg/mL (≈ 1.6 µM) | MIC90 (Haemophilus [18]): 5 µg/mL (≈ 6.68 µM) | MIC (Staphylococcus aureus [19]): 40 µg/mL (≈ 53.5 µM) | MIC50 (Haemophilus [20]): 2.5 µg/mL (≈ 3.34 µM) | MIC90 (Haemophilus [20]): 10 µg/mL (≈ 13.4 µM) | MIC (Streptococcus pneumoniae [21]): 0.04 µg/mL (≈ 0.0535 µM) | MIC50 (Streptococcus sp [22]): 1.2 µg/mL (≈ 1.6 µM) | MIC50 (Enterococcus): 1.2 µg/mL (≈ 1.6 µM) | MIC90 (Enterococcus): 10 µg/mL (≈ 13.4 µM) | MIC (Staphylococcus aureus [23]): 0.3 µg/mL (≈ 0.401 µM) | ED50 (Mus musculus [24]): > 50 mg/kg | ED50 (Mus musculus [25]): > 100 mg/kg | MIC [26]: 40 µg/mL (≈ 53.5 µM) | MIC (Streptococcus pneumoniae [27]): 40 µg/mL (≈ 53.5 µM) | MIC (Haemophilus influenzae [28]): 2.5 µg/mL (≈ 3.34 µM) | ED50 (Mus musculus [29]): 346 mg/kg | ED50 (Mus musculus [30]): 16 mg/kg | MIC50 (Staphylococcus sp. [31]): 40 µg/mL (≈ 53.5 µM) | MIC90 (Staphylococcus sp. [31]): 40 µg/mL (≈ 53.5 µM) | ED50 (Mus musculus [32]): 12.6 mg/kg

CC[C@H]1OC(=O)[C@H](C)C(=O)[C@H](C)[C@@H](O[C@@H]2O[C@H](C)C[C@H](N(C)C)[C@H]2O)[C@](C)(OC)C[C@@H](C)C(=O)[C@H](C)[C@H]2N(NCCCc3ccnc4ccccc34)C(=O)O[C@]12C
ED50 (Mus musculus [3]): 19 mg/kg | ED50 (Mus musculus [4]): 13 mg/kg | MIC (Haemophilus influenzae [6]): 0.6 µg/mL (≈ 0.753 µM) | ED50 (Mus musculus [7]): 42 mg/kg | MIC (Escherichia coli): 40 µg/mL (≈ 50.2 µM) | MIC (Streptococcus pyogenes [33]): 0.02 µg/mL (≈ 0.0251 µM) | ED50 (Mus musculus [9]): 410 mg/kg | ED50 (Mus musculus [10]): 17 mg/kg | MIC (Streptococcus pneumoniae [11]): 0.15 µg/mL (≈ 0.188 µM) | MIC (Staphylococcus aureus [14]): 0.08 µg/mL (≈ 0.1 µM) | ED50 (Mus musculus [15]): 116 mg/kg | ED50 (Mus musculus [16]): 30 mg/kg | MIC (Staphylococcus aureus [19]): 40 µg/mL (≈ 50.2 µM) | MIC (Streptococcus pneumoniae [21]): 0.02 µg/mL (≈ 0.0251 µM) | MIC (Staphylococcus aureus [23]): 0.02 µg/mL (≈ 0.0251 µM) | ED50 (Mus musculus [24]): 15.8 mg/kg | ED50 (Mus musculus [25]): 15 mg/kg | MIC [26]: 0.04 µg/mL (≈ 0.0502 µM) | MIC (Streptococcus pneumoniae [27]): 0.02 µg/mL (≈ 0.0251 µM) | MIC (Haemophilus influenzae [28]): 0.6 µg/mL (≈ 0.753 µM) | ED50 (Mus musculus [29]): 142 mg/kg | ED50 (Mus musculus [30]): 16 mg/kg | ED50 (Mus musculus [32]): 20 mg/kg
